Results published in article PMC3866226 (Molecular pharmaceutics, 2013).
Values joined by “and” are separate entries in the source; they are usually repeats but may differ in a detail not shown here. Equal values may be shown once. “Also recorded” adds a separate entry of the source. Bridge positions count the residues as written; N and C are the ends. Square brackets hold non-standard residues; d marks the D form. Peptide text beside a SMILES is read from it.

How the values were obtained:
[1] = system: B16/F1 melanoma-bearing C57 mice; assay: Effect of L-lysine co-injection on renal and tumor uptake; type: in vivo, mouse; settings: 2 h post-injection, 15 mg L-lysine
In short: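 Groups of 4 tumour-bearing C57 mice received 0.037 MBq radiopeptide mixed with 15 mg L-lysine via injection. Mice were killed at 2 h, and tumours and organs were weighed and gamma-counted. Uptake with versus without L-lysine was compared by unpaired Student's t-test, significance p<0.05.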

[2] = system: B16/F1 melanoma-bearing C57 mice; assay: Melanoma imaging by small animal SPECT/CT; type: in vivo, mouse; settings: 2 h post-injection of 7.4 MBq via tail vein
[3] = system: B16/F1 melanoma cells; assay: Cellular internalization; type: cell-based, murine; settings: after 20 min of incubation at 25 °C, acid wash pH 4.5, n=3
In short: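 Cells at 2.5×10^5/well were grown overnight at 37 °C and washed with binding medium (MEM, 25 mM HEPES pH 7.4, 0.2% BSA, 0.3 mM 1,10-phenanthroline). They were incubated at 25 °C with ~200,000 cpm HPLC-purified radiopeptide for 20–120 min (n=3). Membrane-bound activity was stripped with 40 mM sodium acetate pH 4.5/0.9% NaCl/0.2% BSA. Cells were lysed in 1 N NaOH for 5 min; both fractions were gamma-counted.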

[4] = system: B16/F1 melanoma-bearing C57 mice; assay: Urinary metabolites by radio-HPLC; type: in vivo, mouse; settings: urine at 2 h post-injection of ~3.7 MBq via tail vein
[5] = system: B16/F1 melanoma cells; assay: Cellular efflux; type: cell-based, murine; settings: loaded 2 h at 25 °C, then 2 h of incubation in the culture medium
In short: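 B16/F1 cells were seeded at 2.5×10^5/well and grown overnight at 37 °C. They were loaded with radiopeptide for 2 h at 25 °C and rinsed twice with ice-cold PBS. Release into culture medium was then monitored. At 20, 40, 60, 90 and 120 min, surface-bound and intracellular radioactivity were collected separately and gamma-counted.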

[6] = system: B16/F1 melanoma-bearing C57 mice; assay: Biodistribution in B16/F1 melanoma-bearing C57 mice; type: in vivo, mouse
In short: (§1)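 Female C57 mice bore subcutaneous right-flank tumours from 1×10^6 B16/F1 cells (~0.2 g at 10 days). Radiopeptide, 0.037 MBq in pH 7.4 saline, went in via tail vein. Groups of 4 were killed at 0.5, 2, 4 and 24 h; tumours and organs were weighed and gamma-counted. Blood was taken as 6.5% body weight. Blockade: co-injected 10 µg (6.1 nmol) unlabeled NDP-MSH, 2 h. Results as %ID/g or %ID, mean ± SD, n=4.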

[7] = as above; type: in vivo, mouse; settings: female, C57, mouse, iv, 0.037 MBq, total radioactivity
In short: as §1

Reduction of renal uptake by L-lysine co-injection ([1]; versus without L-lysine): 41% and 40–50% | Remained intact in the urine [4]: Approximately 70% | Transformed to a more hydrophobic compound in the urine [4]: 30% | Renal uptake as % of the renal uptake of ^99mTc-RTD-Lys-(Arg^11)CCMSH ([6]; 0.5 h post-injection): 62% | Renal uptake as % of the renal uptake of ^99mTc-RTD-Lys-(Arg^11)CCMSH ([6]; 2 h post-injection): 70% | Uptake ratio Tumor/Blood ([6]; 2 h post-injection, NDP blockade): 2.75 | Renal uptake as % of the renal uptake of ^99mTc-RTD-Lys-(Arg^11)CCMSH ([6]; 4 h post-injection): 70% | tissue uptake at 0.5 h ([7]; blood): 1.5 ± 0.52 %ID/g | tissue uptake at 2 h ([7]; blood): 0.49 ± 0.05 %ID/g | tissue uptake at 4 h ([7]; blood): 0.54 ± 0.45 %ID/g | tissue uptake at 24 h ([7]; blood): 0.07 ± 0.02 %ID/g | tissue uptake at 0.5 h ([7]; bone): 1.6 ± 0.73 %ID/g | tissue uptake at 2 h ([7]; bone): 0.57 ± 0.08 %ID/g | tissue uptake at 4 h ([7]; bone): 0.54 ± 0.28 %ID/g | tissue uptake at 24 h ([7]; bone): 0.47 ± 0.05 %ID/g | tissue uptake at 0.5 h ([7]; brain): 0.15 ± 0.05 %ID/g | tissue uptake at 2 h ([7]; brain): 0.04 ± 0.01 %ID/g | tissue uptake at 4 h ([7]; brain): 0.02 ± 0.01 %ID/g | tissue uptake at 24 h ([7]; brain): 0.03 ± 0.01 %ID/g | tissue uptake at 0.5 h ([7]; heart): 0.74 ± 0.43 %ID/g | tissue uptake at 2 h ([7]; heart): 0.26 ± 0.15 %ID/g | tissue uptake at 4 h ([7]; heart): 0.16 ± 0.03 %ID/g | tissue uptake at 24 h ([7]; heart): 0.1 ± 0.07 %ID/g | tissue uptake dose at 0.5 h ([7]; intestines): 1.36 ± 0.27 %ID | tissue uptake dose at 2 h ([7]; intestines): 1.59 ± 1.08 %ID | tissue uptake dose at 4 h ([7]; intestines): 0.95 ± 0.3 %ID | tissue uptake dose at 24 h ([7]; intestines): 0.44 ± 0.22 %ID | tissue uptake at 0.5 h ([7]; kidneys): 90.2 ± 15.4 %ID/g | tissue uptake at 2 h ([7]; kidneys): 94 ± 18.3 %ID/g | tissue uptake at 4 h ([7]; kidneys): 73.9 ± 3.73 %ID/g | tissue uptake at 24 h ([7]; kidneys): 44.3 ± 12.1 %ID/g | tissue uptake at 0.5 h ([7]; liver): 1.86 ± 0.17 %ID/g | tissue uptake at 2 h ([7]; liver): 1.4 ± 0.34 %ID/g | tissue uptake at 4 h ([7]; liver): 1.59 ± 0.13 %ID/g | tissue uptake at 24 h ([7]; liver): 1.21 ± 0.26 %ID/g | tissue uptake at 0.5 h ([7]; lung): 2.01 ± 0.97 %ID/g | tissue uptake at 2 h ([7]; lung): 0.87 ± 0.4 %ID/g | tissue uptake at 4 h ([7]; lung): 0.49 ± 0.43 %ID/g | tissue uptake at 24 h ([7]; lung): 0.19 ± 0.1 %ID/g | tissue uptake at 0.5 h ([7]; muscle): 11.2 ± 6.02 %ID/g | tissue uptake at 2 h ([7]; muscle): 0.17 ± 0.1 %ID/g | tissue uptake at 4 h ([7]; muscle): 0.1 ± 0.07 %ID/g | tissue uptake at 24 h ([7]; muscle): 0.26 ± 0.02 %ID/g | tissue uptake at 0.5 h ([7]; pancreas): 0.62 ± 0.25 %ID/g | tissue uptake at 2 h ([7]; pancreas): 0.1 ± 0.02 %ID/g | tissue uptake at 4 h ([7]; pancreas): 0.08 ± 0.08 %ID/g | tissue uptake at 24 h ([7]; pancreas): 0.18 ± 0.07 %ID/g | tissue uptake at 0.5 h ([7]; skin): 9.59 ± 0.62 %ID/g | tissue uptake at 2 h ([7]; skin): 0.69 ± 0.18 %ID/g | tissue uptake at 4 h ([7]; skin): 0.35 ± 0.08 %ID/g | tissue uptake at 24 h ([7]; skin): 0.42 ± 0.27 %ID/g | tissue uptake at 0.5 h ([7]; spleen): 0.82 ± 0.43 %ID/g | tissue uptake at 2 h ([7]; spleen): 0.4 ± 0.1 %ID/g | tissue uptake at 4 h ([7]; spleen): 0.5 ± 0.15 %ID/g | tissue uptake at 24 h ([7]; spleen): 0.34 ± 0.06 %ID/g | tissue uptake at 0.5 h ([7]; stomach): 1.92 ± 0.53 %ID/g | tissue uptake at 2 h ([7]; stomach): 1.21 ± 0.61 %ID/g | tissue uptake at 4 h ([7]; stomach): 0.96 ± 0.27 %ID/g | tissue uptake at 24 h ([7]; stomach): 0.4 ± 0.13 %ID/g | tissue to tissue ratio at 0.5 h ([7]; tumor / blood): 11.1 | tissue to tissue ratio at 2 h ([7]; tumor / blood): 34.9 | tissue to tissue ratio at 4 h ([7]; tumor / blood): 36.4 | tissue to tissue ratio at 24 h ([7]; tumor / blood): 126 | tissue to tissue ratio at 0.5 h ([7]; tumor / kidneys): 0.19 | tissue to tissue ratio at 2 h ([7]; tumor / kidneys): 0.18 | tissue to tissue ratio at 4 h ([7]; tumor / kidneys): 0.27 | tissue to tissue ratio at 24 h ([7]; tumor / kidneys): 0.2 | tissue to tissue ratio at 0.5 h ([7]; tumor / lung): 8.31 | tissue to tissue ratio at 2 h ([7]; tumor / lung): 19.7 | tissue to tissue ratio at 4 h ([7]; tumor / lung): 40.1 | tissue to tissue ratio at 24 h ([7]; tumor / lung): 46.4 | tissue uptake at 0.5 h ([7]; tumor): 16.7 ± 5.31 %ID/g | tissue uptake at 2 h ([7]; tumor): 17.1 ± 3.82 %ID/g | tissue uptake at 4 h ([7]; tumor): 19.6 ± 4.68 %ID/g | tissue uptake at 24 h ([7]; tumor): 8.81 ± 2.13 %ID/g | tissue to tissue ratio at 0.5 h ([7]; tumor/liver): 8.98 | tissue to tissue ratio at 2 h ([7]; tumor/liver): 12.2 | tissue to tissue ratio at 4 h ([7]; tumor/liver): 12.3 | tissue to tissue ratio at 24 h ([7]; tumor/liver): 7.28 | tissue to tissue ratio at 0.5 h ([7]; tumor/muscle): 1.48 | tissue to tissue ratio at 2 h ([7]; tumor/muscle): 101 | tissue to tissue ratio at 4 h ([7]; tumor/muscle): 196 | tissue to tissue ratio at 24 h ([7]; tumor/muscle): 33.9 | dose excreted at 0.5 h ([7]; urine): 44.5 ± 3.12% | dose excreted at 2 h ([7]; urine): 59.2 ± 9.65% | dose excreted at 4 h ([7]; urine): 67.5 ± 10% | dose excreted at 24 h ([7]; urine): 76.8 ± 8.21%
Compound: CC(C)[C@H](NC(=O)[C@@H]1CCCN1C(=O)[C@H](CCCNC(=N)N)NC(=O)[C@H](CS)NC(=O)[C@H](Cc1c[nH]c2ccccc12)NC(=O)[C@H](CCCNC(=N)N)NC(=O)[C@@H](Cc1ccccc1)NC(=O)[C@H](Cc1c[nH]cn1)NC(=O)[C@H](CCC(=O)O)NC(=O)[C@H](CS)NC(=O)[C@H](CS)NC(=O)[C@H](CCCCN)NC(=O)[C@@H]1CC(=O)N[C@@H](CCCNC(=N)N)C(=O)N[C@@H](C(C)C)C(=O)N[C@@H](CC(=O)O)C(=O)N[C@H](Cc2ccc(O)cc2)C(=O)N1)C(N)=O [^99mTc-RVD-Lys-(Arg^11)CCMSH, metal not drawn] (RVD[dY]DKCCEH[dF]RWCRPV-NH2; lactam N-5)
Effect of L-lysine co-injection on tumor uptake ([1]; p>0.05): didn't affect the tumor uptake; also recorded: without affecting their tumor uptake | Visualization of flank B16/F1 melanoma lesions by SPECT/CT [2]: clearly visualized | Activity internalized in the cells [3]: ~72% | Activity remained inside the cells (cellular efflux) [5]: 70%
